# Screening results: PubChem, Broad Institute
# Most compounds without a hit are left out; they make up all but 4% or so of the library.
# Statin myotox sup: suppressors of statin myotoxicity in C2C12 myotubes, primary screen, cell-based, single point, plate reader | C2C12 myotubes + simvastatin, ATP luminescence, 48 h; scaled: DMSO 0, geranylgeraniol control 100 | 0.78% of 330,000 active | AID 602340, 2012 | rescue of ATP level, % at 7.49 µM;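 active = mean ATP rescue above about 67%, or every replicate alone reaching that limit, limit read from the data, passing the limit was not always enough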;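 note: myotubes were challenged with 10 µM simvastatin during compound exposure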
# FN deposition inh: inhibitors of fibronectin matrix deposition, primary screen, AH1F cells, Alexa488-fibronectin fluorescence, plate reader; AH1F fibroblasts, overnight; inhibition, % at 12.6 µM; AID 743247, 2014; 0.086% of 350,000 active;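 active = mean inhibition across replicates of 30% or more, regardless of how many single replicates reach that level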
#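 Material: AH1F fibroblasts assembling fluorescent fibronectin matrix; amount: 10000 AH1F cells/well; medium: DMEM, 2% serum; reagent: Alexa488-fibronectin, 24 nM final in well; dosing: single compound dose, delivered by pin transfer; incubation: 1 h adhesion, overnight exposure; detection: fluorescence after three HBSS washes, excitation 485 nm, emission 525 nm; measure: fibronectin deposition inhibition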
# FGF22 binding: binders of human FGF22 protein, primary screen, FGF22 synaptogenesis inhibitor project, biophysical, thermal shift, single point; Fibroblast growth factor 22 (Homo sapiens), Q9HCT0; recombinant FGF22 thermal shift, SYPRO orange fluorescence; percent of sucrose octasulfate shift, DMSO zero; activity (Tm shift, normalised), % at 9.99 µM; 1.5% of 340,000 active; AID 651658, 2012;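 active = mean Tm shift, scaled 0 neutral to 100 positive control, at about 1.3% or above, every replicate too, limit read from the data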
# Target sequence (Q9HCT0 whole entry, looked up): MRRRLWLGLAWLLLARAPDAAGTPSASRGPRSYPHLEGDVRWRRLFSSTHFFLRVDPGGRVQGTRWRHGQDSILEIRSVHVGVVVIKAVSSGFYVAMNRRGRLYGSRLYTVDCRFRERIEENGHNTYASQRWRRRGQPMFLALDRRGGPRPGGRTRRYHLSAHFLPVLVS
# SIRT5 inh: SIRT5 desuccinylase inhibitors, primary screen, biochemical, fluorescence imaging, single point, set 5; Purified SirT5, succinyl-peptide AMC, trypsin-coupled fluorescence; 1.1% of 330,000 active; inhibition, % at 15 µM; AID 652115, 2013; NAD-dependent protein deacylase sirtuin-5, mitochondrial (Homo sapiens), Q9NXA8; in the data active = inhibition above about 15%
# Target sequence (Q9NXA8 whole entry, looked up): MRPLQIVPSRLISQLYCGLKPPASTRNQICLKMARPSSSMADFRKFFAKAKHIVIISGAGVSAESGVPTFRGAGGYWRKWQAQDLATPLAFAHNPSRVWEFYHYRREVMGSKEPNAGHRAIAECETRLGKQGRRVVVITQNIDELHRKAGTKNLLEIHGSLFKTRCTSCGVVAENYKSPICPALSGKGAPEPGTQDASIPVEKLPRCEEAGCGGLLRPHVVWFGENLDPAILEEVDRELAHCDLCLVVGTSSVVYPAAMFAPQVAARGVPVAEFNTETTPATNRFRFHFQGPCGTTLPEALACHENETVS
# Ecoli rRNA inh: reduced GFP signal of wild-type E. coli, primary screen, bacterial rRNA inhibitor project, GFP/RFP fluorescence, OD600, single point; E. coli WT GFP vs humanized-ribosome RFP mutants, 24 h; stronger effect = lower value; DMSO median 0, no signal -100; GFP signal change (wild-type ribosome), % (concentration not given with the values); 1.6% of 350,000 active; AID 720706, 2013;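 active = significant combined selectivity score with lowered wild-type GFP, culture density cut under 30%, mutant RFP and density less affected; inactive = any of these conditions unmet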
# E-selectin induc: E-selectin induction in HUVECs, primary screen, imaging, HUVEC, immunofluorescence imaging, single point | normalized: neutral wells 0, TNF-alpha wells 100 | activation, % at 7.58 µM | P16581 | 0.37% of 260,000 active | AID 686992, 2013;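 active = mean E-selectin-positive cell signal at least 10% of the positive control, reached in at least 60% of replicates, without over 20% cell loss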
#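 Assay system: HUVEC primary endothelial cells. Input: 3,000 HUVEC seeded per well. Doses: one compound dose added by pin transfer. Read-out basis: % PE-positive cells. Benchmarks: TNF-alpha high, DMSO low. Detection: immunofluorescence imaging. Buffer or medium: EGM-2, gelatin.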
# A number is an active result; - = inactive; . = no result shown.
SMILES,Statin myotox sup,FN deposition inh,FGF22 binding,SIRT5 inh,Ecoli rRNA inh,E-selectin induc
COC(=O)c1ccccc1NCc1cc(=O)oc2cc(O)c(O)cc12,-,-,-,-,-21.9,-
COc1ccc(NC(=O)N(C)C[C@H]2OCCCC[C@@H](C)Oc3ccc(NC(=O)c4ccccc4)cc3C(=O)N([C@@H](C)CO)C[C@@H]2C)cc1,.,-,-,-,-,-
O=C(C[C@H]1CC[C@@H]2[C@H](COC[C@H](O)CN2Cc2cccc(-c3ccncc3)c2)O1)N1CCCCC1,-,-,-,-,-,-
NS(=O)(=O)c1ccc(N=Nc2c(O)c(C(=O)O)cc3ccccc23)cc1,-,.,-,-,-,.
Nc1nc(Nc2ccccc2)nc(NCc2ccccc2)c1[N+](=O)[O-],-,-,-,-,-15,-
CCN1CCN(c2ncnc3c2c(-c2ccccc2)cn3-c2ccc(F)cc2)CC1,.,-,-,-,-,-
CCCCCCN1C[C@H](O)[C@@H](n2cc(C3CC3)nn2)C[C@@H]1c1ccc(C)cc1,-,-,44,.,-,-
C[C@@H]1CN([C@@H](C)CO)C(=O)Cc2cc(NS(=O)(=O)c3ccc(Cl)cc3)ccc2O[C@H]1CN(C)Cc1ccc2c(c1)OCO2,99,.,-,-,-,-
COc1ccc(-c2nc3scc(-c4ccc(OC)c(OC)c4)c3c(=O)o2)cc1,-,.,.,.,.,.
c1ccn2c(c1)nc1c2nc2ccccn21,168,-,.,.,.,.
CCCc1cc(C(=O)N2CCC(N3CCC(C(=O)NC(C)C)CC3)CC2)n(C)n1,-,-,43.7,-,-,.
C[C@@H]1CN([C@@H](C)CO)C(=O)c2cc(NC(=O)c3ccncc3)ccc2O[C@@H]1CN(C)C(=O)Nc1ccc(C(F)(F)F)cc1,-,-,-,-,-,-
CCOC(=O)N(C)C[C@H]1OCc2ccccc2-c2ccccc2C(=O)N([C@H](C)CO)C[C@@H]1C,-,-,-,20.7,-,-
CC(OC(=O)c1ccc(NC(=O)CC#N)cc1)C(=O)NC(c1ccccc1)c1ccccc1 (stereo not given),-,-,-,15.9,-,-
CC(=O)NC12CC3CC(C1)CC(C(=O)OCC(=O)Nc1c(F)cccc1F)(C3)C2,-,-,-,-,-,.
CCOc1ccccc1NC(=O)c1nc(-c2ccccc2)oc1C,.,-,43.0,-,-,.
Cc1cccc(S(=O)(=O)N2C[C@@H](O)COC[C@H]3O[C@@H](CC(=O)Nc4ccccc4)CC[C@@H]32)c1,-,-,-,-,-,-
CO[C@@H]1CN(C)C(=O)c2cc(NC(=O)Nc3ccc(F)cc3)ccc2OC[C@H](C)NC[C@@H]1C,-,-,-,-,-,-
CCN(Cc1ccccc1)C(=O)CSc1nncn1C,.,-,43.3,-,.,-
Cn1c(=O)c([N+](=O)[O-])c(NCCc2ccccc2)c2ccccc21,.,-,.,.,.,.
COc1ccc(N=Nc2ccc(N)nc2N)cc1,-,-,-,-,-,-
CN1CCN(CC(=O)Nc2nc3ccccc3s2)CC1,-,-,-,21,-,.
Cc1noc(C)c1S(=O)(=O)Nc1ccc2c(c1)CC(=O)N([C@@H](C)CO)C[C@@H](C)[C@@H](CN(C)Cc1ccc(C(=O)Nc3ccccc3N)cc1)O2,.,.,-,-,-,.
O=C(Nc1ccc(Cl)cc1Cl)N1CCN(c2ncccn2)CC1,-,-,43,-,-,.
